From ChEMBL document CHEMBL1129477, “Structure-activity relationships of the quinolone antibacterials against mycobacteria: effect of structural changes at N-1 and C-7” (J Med Chem, 1996)
≈ marks a conversion by molar mass, not a printed value.

What was measured:
Type in all cases: functional
Pseudomonas aeruginosa = assay: Anti-bacterial activity tested against Gram-negative PA-7 bacterium
Summary of the method: (§1)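 Standard microtitration MIC determination (µg/mL) against four representative Gram-negative and Gram-positive bacterial strains.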

[1] = test system: Mycolicibacterium smegmatis; assay: Anti-bacterial activity tested against Mycobacterium smegmatis (ATCG 19420)
Escherichia coli = assay: Anti-bacterial activity was tested against Gram-negative EC-1 bacterium; summary of the method: as §1
Staphylococcus aureus = assay: Anti-bacterial activity was tested against Gram-positive SA-13 bacterium; summary of the method: as §1
[2] = test system: Mycolicibacterium fortuitum; assay: Anti-bacterial activity tested against Mycobacterium fortuitum (ATCG 6841)
Streptococcus pyogenes = assay: Anti-bacterial activity tested against Gram-positive SP1-1 bacterium; summary of the method: as §1

SMILES | MIC (Pseudomonas aeruginosa) [µg/mL] | MIC [1] [µg/mL] | MIC (Escherichia coli) [µg/mL] | MIC (Staphylococcus aureus) [µg/mL] | MIC [2] [µg/mL] | MIC (Streptococcus pyogenes) [µg/mL]
CNCC1CCN(c2cc3c(cc2F)c(=O)c(C(=O)O)cn3C2CCC2)C1 (configuration not stated) | 3.1 (≈ 8.3 µM) | 4 (≈ 10.7 µM) | 0.8 (≈ 2.14 µM) | 0.8 (≈ 2.14 µM) | 2 (≈ 5.36 µM) | 1.6 (≈ 4.28 µM)
CC(C)NCC1CCN(c2cc3c(cc2F)c(=O)c(C(=O)O)cn3C2CC2)C1 (configuration not stated) | 3.1 (≈ 8 µM) | 0.5 (≈ 1.29 µM) | 0.4 (≈ 1.03 µM) | 0.4 (≈ 1.03 µM) | 0.25 (≈ 0.645 µM) | 1.6 (≈ 4.13 µM)
CC1CN(c2cc3c(cc2F)c(=O)c(C(=O)O)cn3-c2ccc(F)cc2F)CCN1 (configuration not stated) [TEMAFLOXACIN] | 0.8 (≈ 1.92 µM) | 0.5 (≈ 1.2 µM) | 0.1 (≈ 0.24 µM) | 0.4 (≈ 0.958 µM) | 0.13 (≈ 0.311 µM) | 0.4 (≈ 0.958 µM)
CCn1cc(C(=O)O)c(=O)c2cc(F)c(N3CCNCC3)cc21 [NORFLOXACIN] | 0.8 (≈ 2.51 µM) | 2 (≈ 6.26 µM) | 0.1 (≈ 0.313 µM) | 3.1 (≈ 9.71 µM) | 0.5 (≈ 1.57 µM) | > 3.1

Second part, the molecule after the results:

MIC (Pseudomonas aeruginosa) [µg/mL] | MIC [1] [µg/mL] | MIC (Escherichia coli) [µg/mL] | MIC (Staphylococcus aureus) [µg/mL] | MIC [2] [µg/mL] | MIC (Streptococcus pyogenes) [µg/mL] | SMILES
> 3.1 | 8 (≈ 22.1 µM) | 3.1 (≈ 8.58 µM) | 3.1 (≈ 8.58 µM) | 2 (≈ 5.53 µM) | 3.1 (≈ 8.58 µM) | CNCC1CCN(c2cc3c(cc2F)c(=O)c(C(=O)O)cn3C(C)C)C1 (configuration not stated)
0.8 (≈ 2.14 µM) | 0.5 (≈ 1.34 µM) | 0.2 (≈ 0.536 µM) | 0.2 (≈ 0.536 µM) | 0.13 (≈ 0.348 µM) | 0.2 (≈ 0.536 µM) | CN(C)CC1CCN(c2cc3c(cc2F)c(=O)c(C(=O)O)cn3C2CC2)C1 (configuration not stated)
0.8 (≈ 2.23 µM) | 0.25 (≈ 0.696 µM) | 0.1 (≈ 0.278 µM) | 0.8 (≈ 2.23 µM) | 0.13 (≈ 0.362 µM) | 0.8 (≈ 2.23 µM) | CCC1CN(c2cc3c(cc2F)c(=O)c(C(=O)O)cn3C2CC2)CCN1 (configuration not stated)
